pIC50, pKi: −log10 of the molar value.
Key:
[1] = target: 5-hydroxytryptamine receptor 2A (Homo sapiens, UniProt P28223); assay: Binding affinity towards human cloned 5-hydroxytryptamine receptor 2A in HEK293 cells, using [3H]ketanserin as radioligand.; assay type: cell-based
Summary of the method: (§1)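 Competition binding at human cloned receptors expressed in HEK 293 cells. Radioligands: [3H]ketanserin for 5-HT2A, [3H]5-HT for 5-HT2B, [3H]mesulergine for 5-HT2C. Values are pKi, given as the mean of at least two determinations, each within 0.2 log unit of the mean.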

[2] = target: T1, 5-hydroxytryptamine receptor 2C (Homo sapiens, UniProt P28335); assay: Binding affinity towards human cloned 5-hydroxytryptamine receptor 2C in HEK293 cells, using [3H]mesulergine as radioligand.; assay type: cell-based; summary of the method: as §1
T1 sequence (P28335 whole entry): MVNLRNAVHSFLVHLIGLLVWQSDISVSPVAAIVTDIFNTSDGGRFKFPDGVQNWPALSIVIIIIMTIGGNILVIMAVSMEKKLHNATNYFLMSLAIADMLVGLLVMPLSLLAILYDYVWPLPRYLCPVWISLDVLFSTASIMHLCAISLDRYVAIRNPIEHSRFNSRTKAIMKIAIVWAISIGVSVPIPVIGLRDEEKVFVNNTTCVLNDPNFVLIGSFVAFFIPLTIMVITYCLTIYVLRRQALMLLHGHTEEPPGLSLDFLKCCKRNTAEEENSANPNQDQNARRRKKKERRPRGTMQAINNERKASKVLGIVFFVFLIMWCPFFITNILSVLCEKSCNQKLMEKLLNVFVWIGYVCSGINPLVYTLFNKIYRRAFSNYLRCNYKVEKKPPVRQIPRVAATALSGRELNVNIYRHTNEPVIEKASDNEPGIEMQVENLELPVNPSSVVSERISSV

Rattus norvegicus = assay: Dose required to reverse mCPP induced hypolocomotion in rat after oral administration.; assay type: functional; conditions: read-out: ID50 (the source's name)
Summary of the method: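 Rat hypolocomotion model. The test compound was given orally, and mCPP was given at 7 mg/kg ip 30 min before the test. ID50 (mg/kg po) is the dose that reverses mCPP-induced hypolocomotion by 50%.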

[3] = target: T2, 5-hydroxytryptamine receptor 2B (Homo sapiens, UniProt P41595); assay: Binding affinities towards human cloned 5-hydroxytryptamine 2B receptor in HEK293 cells using [3H]5-HT as radioligand.; assay type: cell-based; summary of the method: as §1
[4] = target: T3, Serotonin receptor (2b and 2c) (Homo sapiens) (UniProt P41595+P28335); assay: Selectivity index determined from the binding affinities of 5-HT2C and 5-HT2B.; assay type: protein assay
[5] = target: T4, Serotonin 2 receptors; 5-HT2a & 5-HT2c (Homo sapiens) (UniProt P28223+P28335); assay: Selectivity index determined from binding affinities of 5-HT2C and 5-HT2A.; assay type: protein assay
Cytochrome P450 1A2 [6] = target: T5, Cytochrome P450 1A2 (Homo sapiens, UniProt P05177); assay: Inhibition of heterologously expressed human cytochrome P450 1A2.; assay type: ADME
T5 sequence (P05177 whole entry): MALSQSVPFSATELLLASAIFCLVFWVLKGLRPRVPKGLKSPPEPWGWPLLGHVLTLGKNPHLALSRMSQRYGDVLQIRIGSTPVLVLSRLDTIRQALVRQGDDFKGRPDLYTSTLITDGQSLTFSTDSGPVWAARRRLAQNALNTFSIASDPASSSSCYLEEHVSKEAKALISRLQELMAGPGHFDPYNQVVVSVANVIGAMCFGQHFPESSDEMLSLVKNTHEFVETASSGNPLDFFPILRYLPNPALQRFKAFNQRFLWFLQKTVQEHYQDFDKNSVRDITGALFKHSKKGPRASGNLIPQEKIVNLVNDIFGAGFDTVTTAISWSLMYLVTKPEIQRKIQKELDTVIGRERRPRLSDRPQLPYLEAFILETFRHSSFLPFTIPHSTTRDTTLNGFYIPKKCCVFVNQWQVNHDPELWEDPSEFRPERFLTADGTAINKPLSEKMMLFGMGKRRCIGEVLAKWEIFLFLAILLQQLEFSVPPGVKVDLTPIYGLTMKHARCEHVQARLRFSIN
Summary of the method: (§2)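 Heterologously expressed human CYP1A2 in an isoform-selective assay. Substrate: caffeine N3-demethylation at 500 µM, at the substrate Km.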

[7] = target: T2, 5-hydroxytryptamine receptor 2B; assay: Displacement of [3H]5-HT from human 5-hydroxytryptamine 2B receptor expressed in HEK293 cells; assay type: cell-based; summary of the method: as §1
[8] = target: T3, Serotonin receptor (2b and 2c) (Homo sapiens); assay: Selectivity index for binding affinities for 5-HT2C and 5-HT2B receptors; assay type: protein assay
Cytochrome P450 2C19 = Cytochrome P450 2C19 (Homo sapiens, UniProt P33261); assay: Inhibition of heterologously expressed human cytochrome P450 2C19; assay type: ADME
[9] = target: T4, Serotonin 2 receptors; 5-HT2a & 5-HT2c (Homo sapiens); assay: Selectivity index for binding affinities for 5-HT2C and 5-HT2A receptors; assay type: protein assay
Cytochrome P450 1A2 [10] = target: T5, Cytochrome P450 1A2; assay: Inhibition of heterologously expressed human cytochrome P450 1A2; assay type: ADME; summary of the method: as §2

T4 sequence (P28223 whole entry, looked up, one chain of several): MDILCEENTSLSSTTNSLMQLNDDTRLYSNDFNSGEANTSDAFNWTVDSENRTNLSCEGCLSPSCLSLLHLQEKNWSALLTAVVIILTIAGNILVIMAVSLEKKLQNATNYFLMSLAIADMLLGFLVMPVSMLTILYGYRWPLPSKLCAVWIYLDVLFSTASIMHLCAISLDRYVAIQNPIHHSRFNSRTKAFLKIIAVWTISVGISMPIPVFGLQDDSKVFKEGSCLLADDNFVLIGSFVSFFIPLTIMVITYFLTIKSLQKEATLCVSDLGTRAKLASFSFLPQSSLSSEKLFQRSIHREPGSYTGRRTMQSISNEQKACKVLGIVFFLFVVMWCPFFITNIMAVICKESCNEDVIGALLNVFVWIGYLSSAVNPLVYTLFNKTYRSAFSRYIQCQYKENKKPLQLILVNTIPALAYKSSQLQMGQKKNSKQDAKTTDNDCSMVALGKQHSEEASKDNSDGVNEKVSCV
Sequence of 5-hydroxytryptamine receptor 2A (P28223 whole entry): as the sequence (P28223 whole entry, looked up, one chain of several) above
T2 sequence (P41595 whole entry): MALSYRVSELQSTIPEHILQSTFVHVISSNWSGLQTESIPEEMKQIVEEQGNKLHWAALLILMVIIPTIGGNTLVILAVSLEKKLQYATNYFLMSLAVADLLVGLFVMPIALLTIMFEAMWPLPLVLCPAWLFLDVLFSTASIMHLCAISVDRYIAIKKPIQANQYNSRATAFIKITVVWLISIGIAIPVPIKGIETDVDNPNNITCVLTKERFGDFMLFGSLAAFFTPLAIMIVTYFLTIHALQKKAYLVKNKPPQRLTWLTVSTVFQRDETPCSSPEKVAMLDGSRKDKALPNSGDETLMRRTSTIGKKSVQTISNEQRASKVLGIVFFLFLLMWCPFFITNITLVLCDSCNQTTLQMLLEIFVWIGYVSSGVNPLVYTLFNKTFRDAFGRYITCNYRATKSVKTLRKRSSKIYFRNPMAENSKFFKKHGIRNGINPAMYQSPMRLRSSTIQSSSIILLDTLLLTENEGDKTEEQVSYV
Sequence of Cytochrome P450 2C19 (P33261 whole entry): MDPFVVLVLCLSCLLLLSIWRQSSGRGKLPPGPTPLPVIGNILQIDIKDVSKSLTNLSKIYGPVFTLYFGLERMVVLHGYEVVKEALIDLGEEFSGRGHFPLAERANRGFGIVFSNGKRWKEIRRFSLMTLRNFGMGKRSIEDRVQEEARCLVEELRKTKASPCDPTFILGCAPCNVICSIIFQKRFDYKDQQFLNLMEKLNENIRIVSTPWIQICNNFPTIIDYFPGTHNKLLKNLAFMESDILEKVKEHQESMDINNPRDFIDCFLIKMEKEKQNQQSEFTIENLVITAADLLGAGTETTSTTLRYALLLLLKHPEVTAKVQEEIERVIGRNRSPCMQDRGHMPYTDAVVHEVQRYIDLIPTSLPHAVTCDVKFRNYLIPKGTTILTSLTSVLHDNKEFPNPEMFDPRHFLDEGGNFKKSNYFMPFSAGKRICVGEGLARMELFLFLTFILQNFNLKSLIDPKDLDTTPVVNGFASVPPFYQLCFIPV

| pKi [1] | pKi [2] | pKi [3] | Selectivity [4] | Selectivity [5] | pIC50 (Cytochrome P450 1A2 [6]) | pKi [7] | inhibition at 1 µM (Cytochrome P450 1A2 [6]) | Inhibition (Cytochrome P450 1A2 [6]) | Selectivity [8] | pIC50 (Cytochrome P450 2C19) | Selectivity [9] | Inhibition (Cytochrome P450 1A2 [10]) | SMILES | ED50 (Rattus norvegicus) |
| --- | --- | --- | --- | --- | --- | --- | --- | --- | --- | --- | --- | --- | --- | --- |
| 6.70 | 9.20 | 8.00 | 16 | 320 | 5.22 |  |  |  |  |  |  |  | CCc1cc(NC(=O)N2CCc3cc(OC)c(C(F)(F)F)cc32)cc(-c2cccnc2)c1 | 1.2 mg/kg |
| 6.60 | 8.20 |  |  | 40 |  | 7.20 |  |  |  |  |  |  | COc1cc2c(cc1C(F)(F)F)N(C(=O)Nc1cncc(-c3ccc(F)cc3)c1)CC2 | 10 mg/kg |
| 6.60 | 9.30 | 8.10 | 16 | 500 | 5.70 |  |  |  |  |  |  |  | COc1cc2c(cc1C(F)(F)F)N(C(=O)Nc1cc3c(c(-c4cccnc4)c1)OCC3)CC2 | 2 mg/kg |
| 5.30 | 9.00 | 8.30 | 5 | 5000 | 5.15 |  |  |  |  |  |  |  | COc1cc2c(cc1C(F)(F)F)N(C(=O)Nc1ccc(C)c(-c3cccnc3)c1)CC2 | 1.6 mg/kg |
| < 5.00 | 8.30 | 7.90 | 3 | > 2000 |  |  |  |  |  |  |  |  | COc1cc2c(cc1C(F)(F)F)N(C(=O)Nc1ccc(-c3ccncc3)cc1)CC2 |  |
| 7.20 | 9.20 |  | 16 | 100 | 4.30 | 8.00 |  |  |  |  |  |  | COc1cc2c(cc1C(F)(F)F)N(C(=O)Nc1cncc(-c3ccncc3)c1)CC2 |  |
| 5.40 | 7.80 | 8.00 | 0.6 | 250 |  |  |  |  |  |  |  |  | COc1cc2c(cc1C(F)(F)F)N(C(=O)Nc1ccc(-c3cccnc3)cc1)CC2 | > 10 mg/kg |
| 6.60 | 8.00 | 8.30 | 0.5 | 25 |  |  |  |  |  |  |  |  | COc1cc2c(cc1C(F)(F)F)N(C(=O)Nc1cccc(-c3cccnc3)c1Cl)CC2 |  |
| 6.20 | 8.60 | 7.80 | 6 | 250 |  |  |  |  |  |  |  |  | COc1cc2c(cc1C(F)(F)F)N(C(=O)Nc1cc(-c3ccccc3)cc(-c3cccnc3)c1)CC2 | > 5 mg/kg |
| 6.70 | 8.60 | 7.90 | 5 | 80 |  |  |  |  |  |  |  |  | COc1cc2c(cc1C(F)(F)F)N(C(=O)Nc1cccc(-c3c(C)ccnc3C)c1)CC2 |  |
| 6.60 | 9.20 |  |  | 400 |  |  | 8% |  |  |  |  |  | COc1cc2c(cc1C(F)(F)F)N(C(=O)Nc1cccc(-c3cnccc3C)c1)CC2 | 5 mg/kg |
| < 6.00 | 9.20 |  |  | > 1500 | 4.96 |  |  |  |  |  |  |  | COc1cc2c(cc1C(F)(F)F)N(C(=O)Nc1ccc(Cl)c(-c3cnccc3C)c1)CC2 | 1.4 mg/kg |
| < 5.00 | 7.60 |  | 4 | > 420 |  | 7.00 |  |  |  |  |  |  | COc1cc2c(cc1C(F)(F)F)N(C(=O)Nc1cncc(-c3c(F)cccc3F)c1)CC2 |  |
| 6.70 | 9.30 | 7.80 | 30 | 400 |  |  |  | 3% |  |  |  |  | COc1ccc(NC(=O)N2CCc3cc(OC)c(C(F)(F)F)cc32)cc1-c1cccnc1 | 1.2 mg/kg |
| 6.80 | 8.50 |  | 8 | 50 |  | 7.60 |  |  |  |  |  |  | CSc1cc2c(cc1C(F)(F)F)N(C(=O)Nc1cccc(-c3ccncc3)c1)CC2 |  |
| 7.00 | 8.90 | 7.70 | 16 | 80 |  |  |  |  |  |  |  |  | COc1cc2c(cc1C(F)(F)F)N(C(=O)Nc1ccc(Oc3cccnc3)nc1)CC2 | 0.7 mg/kg |

| pKi [1] | pKi [2] | pKi [3] | Selectivity [4] | Selectivity [5] | pIC50 (Cytochrome P450 1A2 [6]) | pKi [7] | inhibition at 1 µM (Cytochrome P450 1A2 [6]) | Inhibition (Cytochrome P450 1A2 [6]) | Selectivity [8] | pIC50 (Cytochrome P450 2C19) | Selectivity [9] | Inhibition (Cytochrome P450 1A2 [10]) | SMILES | ED50 (Rattus norvegicus) |
| --- | --- | --- | --- | --- | --- | --- | --- | --- | --- | --- | --- | --- | --- | --- |
| < 6.00 | 8.70 | 7.70 | 10 | > 500 | 5.15 |  |  |  |  |  |  |  | COc1cc2c(cc1C(F)(F)F)N(C(=O)Nc1cc(Br)cc(-c3cccnc3)c1)CC2 | 5 mg/kg |
| 5.90 | 7.10 |  | 6 | 15 |  | 6.30 |  |  |  |  |  |  | COc1cc2c(cc1C(F)(F)F)N(C(=O)Nc1cncc(-c3cc(F)cc(F)c3)c1)CC2 |  |
|  |  |  |  |  |  |  |  |  | 100 | < 4.00 | 160 |  | Cc1cc2c(cc1Cl)N(C(=O)Nc1ccc(Oc3cccnc3C)nc1)CC2 [SB-242084] |  |
| 6.40 | 7.60 |  |  | 16 |  |  |  |  |  |  |  |  | COc1cc2c(cc1C(F)(F)F)N(C(=O)Nc1cccc(-c3cccnc3)c1C)CC2 |  |
| 6.30 | 7.70 |  |  | 25 |  |  | 3% |  |  |  |  |  | COc1cc2c(cc1C(F)(F)F)N(C(=O)Nc1cccc(-c3ccccn3)c1)CC2 |  |
| 7.10 | 8.80 |  | 5 | 50 |  | 8.10 |  |  |  |  |  |  | CSc1cc2c(cc1C(F)(F)F)N(C(=O)Nc1cccc(-c3cccnc3)c1)CC2 |  |
| 5.90 | 8.30 | 7.60 | 5 | 250 | 4.14 |  |  |  |  |  |  |  | COc1cc2c(cc1C(F)(F)F)N(C(=O)Nc1ccc(Cl)c(-c3cccnc3)c1)CC2 | 5.5 mg/kg |
| 5.80 | 8.30 |  | 5 | 320 | 5.59 | 7.60 |  |  |  |  |  |  | COc1cc2c(cc1C(F)(F)F)N(C(=O)Nc1cncc(-c3ccccc3)c1)CC2 | > 20 mg/kg |
| 7.20 | 9.10 |  | 12 | 80 |  | 8.00 |  | 77% |  |  |  |  | COc1cc2c(cc1C(F)(F)F)N(C(=O)Nc1cncc(-c3cccnc3)c1)CC2 |  |
| 6.70 | 9.00 | 8.10 | 8 | 200 | 5.40 |  |  |  |  |  |  |  | COc1cc2c(cc1C(F)(F)F)N(C(=O)Nc1cccc(-c3cccnc3)c1)CC2 | 0.6 mg/kg |
| < 5.20 | 9.50 | 8.40 | 12 | > 20000 | < 4.00 |  |  |  |  |  |  |  | COc1cc2c(cc1C(F)(F)F)N(C(=O)Nc1ccc(C)c(-c3cnccc3C)c1)CC2 | 1.4 mg/kg |
| 6.30 | 8.30 | 7.80 | 3 | 100 |  |  |  |  |  |  |  | 2% | COc1cc2c(cc1C(F)(F)F)N(C(=O)Nc1cccc(-c3cccnc3C)c1)CC2 | > 10 mg/kg |
| 5.10 | 5.70 | 5.70 | 1 | 4 |  |  |  |  |  |  |  |  | COc1cc2c(cc1C(F)(F)F)N(C(=O)Nc1cc(-c3cccnc3)ccc1F)CC2 |  |
|  |  |  |  | 120 | 7.70 |  |  |  |  |  |  |  | COc1cc2c(cc1C(F)(F)F)N(C(=O)Nc1cccnc1)CC2 |  |
| 6.10 | 9.20 | 7.30 |  |  | < 4.00 |  |  |  | 80 |  | 1300 |  | COc1cc2c(cc1C(F)(F)F)N(C(=O)Nc1ccc(Oc3cccnc3C)nc1)CC2 | 2.8 mg/kg |
| 5.80 | 9.20 | 8.10 | 13 | 1600 |  |  |  |  |  |  |  |  | COc1cc2c(cc1C(F)(F)F)N(C(=O)Nc1cc(F)c(C)c(-c3cccnc3)c1)CC2 | > 5 mg/kg |

— ChEMBL document CHEMBL1132976, “Biarylcarbamoylindolines are novel and selective 5-HT(2C) receptor inverse agonists: identification of 5-methyl-1-[[2-[(2-methyl-3-pyridyl)oxy]- 5-pyridyl]carbamoyl]-6-trifluoromethylindoline (SB-243213) as a potential antidepressant/anxiolytic agent” (J Med Chem, 2000)
